# HIV Env fusion: inhibitors of HIV-1 Env-driven cell-cell fusion, primary screen, HeLa-JRFL effector, CEM21 target cells, luciferase; inhibition, % at 12.3 µM; hit rate 1.1% among 360,000; AID 651610, 2012;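 active = mean replicate inhibition score of at least 50 and every replicate individually at or above 50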;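 also: 0% = plate neutral controls and 100% = maraviroc near 300 nM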
# PglD inh: C. jejuni PglD acetyltransferase inhibitors, primary screen, biochemical, DTNB colorimetric, single point; inhibition, % at 12.5 µM; purified PglD enzyme, DTNB colorimetric CoA detection; AID 602405, 2012; UDP-N-acetylbacillosamine N-acetyltransferase PglD (Campylobacter jejuni); hit rate 0.098% among 360,000; in the data active = inhibition above about 16%, passing the limit was not always enough
# FN deposition inh: inhibitors of fibronectin matrix deposition, primary screen, AH1F cells, Alexa488-fibronectin fluorescence, plate reader; AH1F fibroblasts, overnight; inhibition, % at 12.6 µM; hit rate 0.086% among 350,000; AID 743247, 2014;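 active = mean inhibition across replicates of 30% or more, regardless of how many single replicates reach that level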;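 also: positive control wells lacked labelled fibronectin entirely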
#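 Assay system: AH1F fibroblast monolayer, labelled fibronectin deposition. Amount: 10000 cells per well. Also added: labelled fibronectin 24 nM. Compound: single-point pinned compound. Incubation: cell attachment 1 h, compound and FN exposure overnight. Detection: fluorescence after three HBSS washes, excitation 485 nm, emission 525 nm. Read-out: inhibition of fibronectin deposition signal.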
# DENV2 CPE: inhibitors of DENV2 cytopathic effect, primary screen, cell-based, plate reader, single concentration; DENV2-infected cells, cytopathic effect rescue; CPE inhibition, % at 9.99 µM; hit rate 1.7% among 350,000; AID 651640, 2012; in the data active = CPE inhibition above about 20%, passing the limit was not always enough; tested in BHK-21 cells;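 also: 0% = median of neutral control wells and 100% = median of positive control wells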
# PGC1a acetyl inh: inhibitors of PGC1a acetylation signal, primary screen, cell-based, U2OS, AlphaScreen, inhibitor mode. AlphaScreen anti-acetyl-lysine; with virally co-expressed GCN5 acetyltransferase. inhibition, % at 15.6 µM. hit rate 0.17% among 350,000;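 active = every replicate shows inhibition of at least 40%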;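 also: 0% = neutral control wells and 100% = positive control wells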
# rRNA inh HTS: reduced GFP signal of wild-type E. coli, primary screen, bacterial rRNA inhibitor project, GFP/RFP fluorescence, OD600, single point; E. coli WT GFP vs humanized-ribosome RFP mutants, 24 h; stronger effect = lower value; DMSO median 0, no signal -100; GFP signal change (wild-type ribosome), % (no concentration beside the values); hit rate 1.6% among 350,000; AID 720706, 2013;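 active = significant combined selectivity score with lowered wild-type GFP, culture density cut under 30%, mutant RFP and density less affected; inactive = any of these conditions unmet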
# Active calls of the source: *; / = no result given; [ ] = dose if it differs, or a comment. Sampled rows, rich in hits. Any-hit rate of the full collection: about 3.5%.
SMILES,HIV Env fusion,PglD inh,FN deposition inh,DENV2 CPE,PGC1a acetyl inh,rRNA inh HTS
O=C1CCCc2ccccc2N1Cc1ccccc1Cl,/,-4,/,/,-8,/
COc1ccc(NC(=O)N[C@H]2CC[C@H](CCn3cc(-c4ccccc4F)nn3)O[C@@H]2CO)cc1,5[16.7 µM],-1,/,-4,69*,-3
O=C(Nc1ccccc1F)N[C@@H]1CC[C@H](CCNC(=O)C2CCCC2)O[C@@H]1CO,9[16.7 µM],0,-2,-6,-9,-1
O=c1c2c(nc3n1CCCCC3)-c1ccccc1CC21CCCC1,/,0,/,-3,1,-36*
NNC(=O)c1ccc(CSc2cccc3cccnc23)cc1,0,2,3,-8,-4,-6
CC1(C(=O)NCC2CC2)C=CC2(CCCCC2)N1C(=O)c1ccccc1 (stereo not given),/,-3,/,/,-1,6
N#C/C(=C\c1cccs1)C(=O)c1ccccc1Cl,-173,/,0,78*,/,-26
CC(C)N(Cc1ccccc1)C(=O)COC(=O)c1cnc(Cl)c(Cl)c1,-14,-3,1,67*,-13,-38
Fc1ccc(-c2cn(-c3ccccc3)c3[n+]2CCS3)cc1,-14,2,-17,-7,/,12
COc1ccc(-c2noc3c2-c2nc(-c4ccccc4C)sc2CC3)cc1,38,/,-4,19,/,14
COc1ccccc1C#Cc1ccc([C@@H]2[C@@H](CO)N(C(=O)C3CCC3)[C@H]2C#N)cc1,3[16.7 µM],2,13,-2,-8,-18
Cc1ccc(C(=O)Nc2ccccc2C(=O)O)cc1S(=O)(=O)NCc1ccccc1,2,/,0,8,/,-8
CC(/C=C1\SC(=S)N(NC(=O)c2ccc(O)cc2)C1=O)=C\c1ccccc1,/,/,9,-8,/,-25*
C[C@@H]1CN([C@H](C)CO)C(=O)c2cccc(NC(=O)c3ccncc3)c2O[C@@H]1CN(C)S(=O)(=O)c1cccs1,/,2,/,26*,-4,7
COc1ccc(NC(=O)N(C)C[C@@H]2OCCCC[C@H](C)Oc3ccc(NS(=O)(=O)c4ccc(C)cc4)cc3C(=O)N([C@H](C)CO)C[C@H]2C)cc1,-33[16.7 µM],17*,-1,-7,-6,-1
O=C(Nc1cccc(S(=O)(=O)N2CCCCCC2)c1)c1cncc(Br)c1,56*,7,/,14,-9,-16
Cc1ccc(S(=O)(=O)N(C)C[C@H]2Oc3ccc(NC(=O)CCC(F)(F)F)cc3C(=O)N([C@H](C)CO)C[C@@H]2C)cc1,7[16.7 µM],3,-5,29*,48*,-4
Cc1nn(-c2ccccc2)c2c1C1(C(=O)N3c4c(cccc41)C(C)CC3(C)C)C(C#N)=C(N)O2 (stereo not given),/,-3,/,-4,-4,-46*
COc1ccc(NC(=O)COC(=O)CCCOc2ccc(Cl)cc2Cl)cc1Cl,10,/,/,0,/,-22*
CCCC#Cc1ccc2c(c1)O[C@@H](CN(C)S(=O)(=O)c1cccc(F)c1)[C@H](C)CN([C@@H](C)CO)S2(=O)=O,21[16.7 µM],-1,/,30*,-14,0
O=C(C[C@H]1CC[C@@H]2[C@H](COC[C@H](O)CN2CC2CCCCC2)O1)NCc1ccc(F)cc1,5[16.7 µM],0,-12,-4,-5,-24
O=C(O)c1ccc(OCC(O)Cn2c3ccccc3c3ccccc32)cc1 (stereo not given),-7,2,3,4,-2,-46*
COc1cccc(CN(C(=O)Cc2c[nH]c3ccccc23)C(C(=O)NC2CCCCC2)c2cccs2)c1 (stereo not given),91*,1,5,/,0,/

# Assay outcomes: PubChem BioAssay, Broad Institute
